Entries after “also recorded” stand apart in the source; their conditions may differ.
How the values were obtained:
[1] = tested on: AGS cells overexpressing WNT1; test: Lactose/mannose treatment of WNT1-overexpressing AGS cells; format: cell-based, human; settings: 50 mM, 4 h preincubation
Procedure, shortened: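 AGS cells were transfected with HA-WNT1. Lactose or mannose (50 mM) was added 4 h before cell extraction, and the indicated proteins were then detected in the extracts.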

cells = settings: cited from earlier work
AGS cells = format: cell-based, human
[2] = biological target: human STAT3 (residues 127–688) (Homo sapiens, UniProt P40763); test: ITC binding of galectin-3 peptides to STAT3; settings: abstract statement
Procedure, shortened: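 Human STAT3 residues 127–688 was expressed from pET22b(+) and purified. ITC was run at 25 °C. Wild-type and Y45-phosphorylated galectin-3 peptides (140 μM each) in 20 mM Tris pH 7.5, 300 mM NaCl were injected at 220 s intervals into 7 μM STAT3. Heats of dilution from buffer controls were subtracted, and data were fitted to a single set of binding sites model.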

human STAT3 (residues 127–688), sequence (P40763 127-688): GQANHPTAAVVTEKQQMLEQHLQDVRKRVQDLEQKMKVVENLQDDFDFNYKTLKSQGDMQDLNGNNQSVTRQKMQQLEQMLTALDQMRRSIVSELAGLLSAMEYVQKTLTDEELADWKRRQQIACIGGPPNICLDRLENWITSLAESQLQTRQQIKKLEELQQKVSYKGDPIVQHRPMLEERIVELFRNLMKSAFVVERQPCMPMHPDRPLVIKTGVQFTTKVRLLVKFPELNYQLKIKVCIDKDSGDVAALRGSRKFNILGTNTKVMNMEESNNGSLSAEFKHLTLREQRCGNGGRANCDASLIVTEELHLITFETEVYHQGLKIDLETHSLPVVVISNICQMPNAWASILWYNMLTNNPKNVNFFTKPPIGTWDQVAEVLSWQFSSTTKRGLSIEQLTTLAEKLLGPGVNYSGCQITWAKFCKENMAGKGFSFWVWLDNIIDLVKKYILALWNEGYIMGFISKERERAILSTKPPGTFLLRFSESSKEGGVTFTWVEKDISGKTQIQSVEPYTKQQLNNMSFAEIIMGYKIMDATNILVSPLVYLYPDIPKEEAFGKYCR

## OC[C@H]1O[C@@H](O[C@H]2[C@H](O)[C@@H](O)C(O)O[C@@H]2CO)[C@H](O)[C@@H](O)[C@H]1O (mixture of isomers) [lactose]
[1]
  inhibition of STAT3 phosphorylation: did not inhibit
  inhibition of β-catenin stability: did not inhibit
cells; stated without reference
  cellular uptake of lactose: too polar to be taken up by the cells

## OC[C@H]1O[C@H](Sc2ccc(Cl)c(Cl)c2)[C@H](O)[C@@H](n2cc(-c3cc(F)c(F)c(F)c3)nn2)[C@H]1O [GB1107]
cells
  uptake across cell membranes: improved uptake across cell membranes; also recorded: can penetrate into cells

## OC[C@H]1OC(O)[C@@H](O)[C@@H](O)[C@@H]1O (stereo partly drawn) [mannose]
[1]
  inhibition of STAT3 phosphorylation: did not inhibit
  inhibition of β-catenin stability: did not inhibit

## IL-6: IL-6 cytokine
AGS cells; AGS cells, IL-6 alone
  STAT3 phosphorylation on IL-6 treatment: induced STAT3 phosphorylation

## YPGQ [peptide of galectin-3 (Y45-Q48)]
AGS cells; abstract statement
  enhancement of STAT3 phosphorylation: enhanced its phosphorylation
[2]
  direct binding to the STAT3 SH2 domain: directly bound to the STAT3 SH2 domain

— paper PMC9907361 (Gastric cancer : official journal of the International …, 2021)
